Measured values: ChEMBL document CHEMBL3286182, “4-aminoquinolone piperidine amides: noncovalent inhibitors of DprE1 with long residence time and potent antimycobacterial activity” (J Med Chem, 2014)
≈ marks a conversion by molar mass, not a printed value. Calls of active or inactive are those of the source. The calls are words filed in the database; no cut-off is given here.

Legend:
[1] = Inhibition of Mycobacterium smegmatis recombinant DprE1 using farnesylphosphoryl-beta-D-ribofuranose as substrate assessed as conversion of amplex red to resorufin after 30 mins; design: species or system Mycolicibacterium smegmatis
In short: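 Msm DprE1 (thioredoxin-6His fusion of Msm Rv3790) at 75 nM, preincubated 30 min with 10 μM FAD. Buffer: 50 mM glycylglycine pH 8.5, 200 mM potassium glutamate, 0.002% Brij-35, 2% DMSO, 25 °C. Started with 300 μM farnesylphosphoryl-β-D-ribofuranose, 0.01 mg/mL HRP and 50 μM Amplex Red.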

[2] = test system: Mycolicibacterium smegmatis; experiment: Ratio of IC50 for Mycobacterium smegmatis DprE1 Y321H mutant to IC50 for Mycobacterium smegmatis recombinant wild type DprE1
In short: (§1)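 Recombinant M. smegmatis DprE1 (thioredoxin-6His fusion), wild type or Y321H, 75 nM. Enzyme was preincubated 30 min in FAD assay mix: 50 mM glycylglycine pH 8.5, 200 mM potassium glutamate, 10 μM FAD, 0.002% Brij-35, 2% DMSO. Reaction was started with 300 μM farnesylphosphoryl-β-D-ribofuranose, 0.01 mg/mL HRP and 50 μM amplex red at 25 °C.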

[3] = Inhibition of Mycobacterium smegmatis DprE1 Y321H mutant using farnesylphosphoryl-beta-D-ribofuranose as substrate assessed as conversion of amplex red to resorufin after 30 mins; design: species or system Mycolicibacterium smegmatis; in short: as §1
[4] = test system: Mycobacterium tuberculosis; experiment: Antimycobacterial activity against Mycobacterium tuberculosis H37Rv after 5 days by standard microdilution method; assay type: functional; details: 120 h
[5] = test system: Mycobacterium tuberculosis; experiment: Antimycobacterial activity against Mycobacterium tuberculosis over expressing DprE1 after 5 days by standard microdilution method; assay type: functional; details: 120 h
[6] = test system: Mycobacterium tuberculosis; experiment: Antimycobacterial activity against Mycobacterium tuberculosis H37Rv under hypoxic condition after 6 days by resazurin assay; assay type: functional
[7] = test system: Mycobacterium tuberculosis; experiment: Antimycobacterial activity against Mycobacterium tuberculosis over expressing InhA after 5 days by standard microdilution method; assay type: functional; details: 120 h
[8] = test system: Mycobacterium tuberculosis; experiment: Antimycobacterial activity against Mycobacterium tuberculosis over expressing PimA after 5 days by standard microdilution method; assay type: functional; details: 120 h
[9] = test system: Mycobacterium tuberculosis; experiment: Antimycobacterial activity against Mycobacterium tuberculosis over expressing TopA after 5 days by standard microdilution method; assay type: functional; details: 120 h
[10] = Cytotoxicity against human A549 cells after 72 hrs by resazurin based fluorescence assay; assay type: cell-based; details: read-out: MIC
In short: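 Cytotoxicity read as MMIC, the MIC on the A549 cell line.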

[11] = Intrinsic clearance in human liver microsomes at 1 uM up to 30 mins by LC-MS/MS analysis; assay type: ADME; details: read-out: CLH
[12] = Intrinsic clearance in rat cryopreserved hepatocytes assessed per 10^6 cells at 1 uM up to 120 mins by LC-MS/MS analysis; assay type: ADME, cell-based, Hepatocyte; details: read-out: CLH
Cytochrome P450 2C9 = Cytochrome P450 2C9 (Homo sapiens, UniProt P11712); experiment: Inhibition of CYP2C9 (unknown origin); assay type: ADME
Sequence of Cytochrome P450 2C9 (P11712 whole entry, canonical isoform): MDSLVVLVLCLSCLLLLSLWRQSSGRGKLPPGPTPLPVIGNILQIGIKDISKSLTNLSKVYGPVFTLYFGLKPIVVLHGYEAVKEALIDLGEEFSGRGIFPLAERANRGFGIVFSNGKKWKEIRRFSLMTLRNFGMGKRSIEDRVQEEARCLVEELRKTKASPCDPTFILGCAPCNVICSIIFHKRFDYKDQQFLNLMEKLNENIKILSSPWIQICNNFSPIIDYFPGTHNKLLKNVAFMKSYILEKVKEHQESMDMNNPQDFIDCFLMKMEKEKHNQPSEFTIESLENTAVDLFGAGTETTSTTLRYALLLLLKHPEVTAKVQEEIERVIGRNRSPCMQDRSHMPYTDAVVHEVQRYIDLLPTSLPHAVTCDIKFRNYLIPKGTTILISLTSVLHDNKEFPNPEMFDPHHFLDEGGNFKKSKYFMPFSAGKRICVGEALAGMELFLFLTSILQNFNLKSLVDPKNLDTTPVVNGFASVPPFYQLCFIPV
In short: (§2)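 CYP inhibition IC50 measured on isoforms CYP3A4, CYP2D6, CYP2C9, CYP2C19 and CYP1A2.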

[13] = Solubility of the compound in 0.1 M phosphate buffer at pH 7.4 after 24 hrs by UV and MS analysis; assay type: physicochemical
Cytochrome P450 2D6 = Cytochrome P450 2D6 (Homo sapiens, UniProt P10635); experiment: Inhibition of CYP2D6 (unknown origin); assay type: ADME; in short: as §2
Sequence of Cytochrome P450 2D6 (P10635 whole entry): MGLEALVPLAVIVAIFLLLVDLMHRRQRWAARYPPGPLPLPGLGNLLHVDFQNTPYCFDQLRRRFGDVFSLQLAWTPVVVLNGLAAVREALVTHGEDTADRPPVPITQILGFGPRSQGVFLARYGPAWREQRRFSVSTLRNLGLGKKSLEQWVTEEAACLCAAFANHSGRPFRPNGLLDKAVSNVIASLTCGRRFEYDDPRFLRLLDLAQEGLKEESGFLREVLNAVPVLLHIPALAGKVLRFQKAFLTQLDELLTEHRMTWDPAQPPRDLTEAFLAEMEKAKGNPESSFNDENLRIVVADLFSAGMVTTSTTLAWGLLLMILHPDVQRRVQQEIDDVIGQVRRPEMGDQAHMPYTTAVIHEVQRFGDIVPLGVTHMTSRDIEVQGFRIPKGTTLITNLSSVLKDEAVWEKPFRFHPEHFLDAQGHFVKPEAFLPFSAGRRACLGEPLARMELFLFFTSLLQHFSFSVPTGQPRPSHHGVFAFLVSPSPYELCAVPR

Cytochrome P450 1A2 = molecular target: T1, Cytochrome P450 1A2 (Homo sapiens, UniProt P05177); experiment: Inhibition of CYP1A2 (unknown origin); assay type: ADME; in short: as §2
T1 sequence (P05177 whole entry): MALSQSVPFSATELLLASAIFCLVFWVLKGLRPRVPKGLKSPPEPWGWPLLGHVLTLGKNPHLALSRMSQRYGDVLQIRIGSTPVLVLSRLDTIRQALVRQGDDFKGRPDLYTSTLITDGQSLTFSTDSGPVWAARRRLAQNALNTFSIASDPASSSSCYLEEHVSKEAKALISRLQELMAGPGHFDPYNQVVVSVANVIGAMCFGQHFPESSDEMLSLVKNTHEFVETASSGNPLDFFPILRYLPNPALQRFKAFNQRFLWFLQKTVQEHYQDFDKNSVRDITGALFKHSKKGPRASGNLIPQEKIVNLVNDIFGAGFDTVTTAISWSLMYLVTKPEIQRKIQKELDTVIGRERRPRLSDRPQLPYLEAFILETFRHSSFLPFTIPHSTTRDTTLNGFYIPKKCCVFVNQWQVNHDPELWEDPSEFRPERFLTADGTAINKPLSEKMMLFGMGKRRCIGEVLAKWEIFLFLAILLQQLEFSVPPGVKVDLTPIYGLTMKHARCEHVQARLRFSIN

[14] = Fraction unbound in human plasma at 20 uM after 18 hrs by equilibrium dialysis method; assay type: ADME, cell-free
[15] = Permeability of the compound from apical to basolateral side in human Caco2 cells; assay type: ADME, cell-based; details: Caco-2, read-out: permeability
Cytochrome P450 3A4 = Cytochrome P450 3A4 (Homo sapiens, UniProt P08684); experiment: Inhibition of CYP3A4 (unknown origin); assay type: ADME; in short: as §2
Sequence of Cytochrome P450 3A4 (P08684 whole entry): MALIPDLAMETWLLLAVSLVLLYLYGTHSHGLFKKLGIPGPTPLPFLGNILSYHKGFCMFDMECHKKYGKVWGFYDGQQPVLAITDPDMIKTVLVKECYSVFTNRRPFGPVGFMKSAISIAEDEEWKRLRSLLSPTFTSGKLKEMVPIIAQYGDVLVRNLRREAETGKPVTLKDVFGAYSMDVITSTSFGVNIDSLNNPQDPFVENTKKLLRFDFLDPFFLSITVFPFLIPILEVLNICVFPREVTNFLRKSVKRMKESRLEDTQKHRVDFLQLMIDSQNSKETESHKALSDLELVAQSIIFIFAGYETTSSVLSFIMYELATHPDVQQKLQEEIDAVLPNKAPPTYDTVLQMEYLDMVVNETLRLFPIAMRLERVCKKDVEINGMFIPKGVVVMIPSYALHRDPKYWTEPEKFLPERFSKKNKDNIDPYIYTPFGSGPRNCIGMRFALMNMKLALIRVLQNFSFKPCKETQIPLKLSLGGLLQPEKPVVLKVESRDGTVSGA

[16] = Permeability of the compound from basolateral to apical side in human Caco2 cells; assay type: ADME, cell-based; details: Caco-2, read-out: permeability
Cytochrome P450 2C19 = Cytochrome P450 2C19 (Homo sapiens, UniProt P33261); experiment: Inhibition of CYP2C19 (unknown origin); assay type: ADME; in short: as §2
Sequence of Cytochrome P450 2C19 (P33261 whole entry): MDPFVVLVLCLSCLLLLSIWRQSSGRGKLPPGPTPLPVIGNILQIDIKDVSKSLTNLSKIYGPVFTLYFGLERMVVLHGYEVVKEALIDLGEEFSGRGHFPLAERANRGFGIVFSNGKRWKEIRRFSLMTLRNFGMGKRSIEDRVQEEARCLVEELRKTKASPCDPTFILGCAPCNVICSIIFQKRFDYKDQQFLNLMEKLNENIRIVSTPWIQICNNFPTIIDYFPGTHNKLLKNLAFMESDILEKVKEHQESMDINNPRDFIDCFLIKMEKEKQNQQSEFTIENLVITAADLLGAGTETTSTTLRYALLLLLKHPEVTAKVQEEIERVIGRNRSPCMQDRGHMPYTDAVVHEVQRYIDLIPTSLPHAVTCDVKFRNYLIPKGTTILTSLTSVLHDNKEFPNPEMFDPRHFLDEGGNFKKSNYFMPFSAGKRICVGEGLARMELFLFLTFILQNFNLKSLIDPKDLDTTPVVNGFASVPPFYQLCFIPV

[17] = Solubility of the compound in fed-state simulated intestinal fluid at pH 6.5; assay type: ADME
[18] = molecular target: Voltage-gated inwardly rectifying potassium channel KCNH2 (Homo sapiens, UniProt Q12809); experiment: Inhibition of human ERG by medium-throughput electrophysiology
Sequence of Voltage-gated inwardly rectifying potassium channel KCNH2 (Q12809 whole entry): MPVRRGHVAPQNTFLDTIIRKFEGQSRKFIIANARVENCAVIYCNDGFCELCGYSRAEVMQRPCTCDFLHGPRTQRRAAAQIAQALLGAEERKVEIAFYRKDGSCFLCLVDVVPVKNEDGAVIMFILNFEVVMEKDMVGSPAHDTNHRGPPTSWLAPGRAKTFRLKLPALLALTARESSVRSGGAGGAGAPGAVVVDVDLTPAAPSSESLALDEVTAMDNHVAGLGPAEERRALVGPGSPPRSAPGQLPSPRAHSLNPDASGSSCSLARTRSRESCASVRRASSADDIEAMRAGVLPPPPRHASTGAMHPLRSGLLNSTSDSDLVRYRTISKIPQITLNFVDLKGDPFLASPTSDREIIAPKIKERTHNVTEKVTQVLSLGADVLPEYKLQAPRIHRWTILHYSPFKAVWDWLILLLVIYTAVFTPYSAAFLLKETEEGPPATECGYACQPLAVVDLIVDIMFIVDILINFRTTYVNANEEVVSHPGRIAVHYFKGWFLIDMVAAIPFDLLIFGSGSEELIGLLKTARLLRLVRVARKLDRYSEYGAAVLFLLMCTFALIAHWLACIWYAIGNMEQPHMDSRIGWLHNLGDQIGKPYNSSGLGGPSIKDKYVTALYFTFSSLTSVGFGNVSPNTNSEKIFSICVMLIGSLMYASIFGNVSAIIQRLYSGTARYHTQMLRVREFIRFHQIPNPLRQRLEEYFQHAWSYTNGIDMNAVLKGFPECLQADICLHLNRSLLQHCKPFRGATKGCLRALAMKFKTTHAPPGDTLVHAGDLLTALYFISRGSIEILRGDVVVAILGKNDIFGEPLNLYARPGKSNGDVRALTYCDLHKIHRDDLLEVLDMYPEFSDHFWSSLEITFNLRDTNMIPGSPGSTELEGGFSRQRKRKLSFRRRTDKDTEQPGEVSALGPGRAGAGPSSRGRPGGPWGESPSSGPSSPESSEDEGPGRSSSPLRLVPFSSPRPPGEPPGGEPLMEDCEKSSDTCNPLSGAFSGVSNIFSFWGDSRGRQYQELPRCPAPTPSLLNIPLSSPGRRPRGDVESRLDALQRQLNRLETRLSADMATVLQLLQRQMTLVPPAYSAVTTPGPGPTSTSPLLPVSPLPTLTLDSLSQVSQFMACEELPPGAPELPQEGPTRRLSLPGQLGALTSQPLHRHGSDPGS

[19] = Octanol-water partition coefficient, log D of the compound by shake-flask method; assay type: physicochemical
Staphylococcus aureus = experiment: Antimicrobial activity against Staphylococcus aureus ARC517 at 100 uM; assay type: functional, organism-based
In short: (§3)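 Nonmycobacterial panel of Candida albicans, Gram-negative and Gram-positive pathogens.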

Escherichia coli [20] = experiment: Antimicrobial activity against Escherichia coli ARC524 at 100 uM; assay type: functional, organism-based; in short: as §3
Candida albicans = experiment: Antimicrobial activity against Candida albicans ARC527 at 100 uM; assay type: functional, organism-based; in short: as §3
[21] = test system: Mycolicibacterium smegmatis; experiment: Antimicrobial activity against Mycobacterium smegmatis ATCC 607 at 100 uM; assay type: functional, organism-based
Haemophilus influenzae [22] = experiment: Antimicrobial activity against Haemophilus influenzae ARC446 at 100 uM; assay type: functional, organism-based; in short: as §3
Haemophilus influenzae [23] = experiment: Antimicrobial activity against Haemophilus influenzae ARC158 at 100 uM; assay type: functional, organism-based; in short: as §3
Streptococcus pneumoniae = experiment: Antimicrobial activity against Streptococcus pneumoniae ARC548 at 100 uM; assay type: functional, organism-based; in short: as §3
Pseudomonas aeruginosa [24] = experiment: Antimicrobial activity against Pseudomonas aeruginosa ARC546 at 100 uM; assay type: functional, organism-based; in short: as §3
Klebsiella pneumoniae = experiment: Antimicrobial activity against Klebsiella pneumoniae ARC1865 at 100 uM; assay type: functional, organism-based; in short: as §3
Pseudomonas aeruginosa [25] = experiment: Antimicrobial activity against Pseudomonas aeruginosa ARC545 at 100 uM; assay type: functional, organism-based; in short: as §3
[26] = test system: Mycolicibacterium smegmatis; experiment: Antimicrobial activity against Mycobacterium smegmatis mc2155 at 100 uM; assay type: functional, organism-based; details: str. MC2 155
Escherichia coli [27] = experiment: Antimicrobial activity against Escherichia coli ARC523 at 100 uM; assay type: functional, organism-based; in short: as §3

SMILES	IC50 [1]	MIC [4]	MIC [5]	Activity [6]	MCC at 72 h [10]	microsomal CLint at 1 µM [11]	hepatocyte CLint at 1 µM [12]	INH (Cytochrome P450 2C9)	solubility at 24 h [13]	INH (Cytochrome P450 2D6)	INH (Cytochrome P450 1A2)	fraction unbound at 18 h, 20 µM [14]	Papp A→B [15]	INH (Cytochrome P450 3A4)	Papp B→A [16]	INH (Cytochrome P450 2C19)	solubility [17]	IC50 [18]	logD [19]	Activity (Staphylococcus aureus)	further results
C[C@H]1C[C@H](Nc2cc(=O)[nH]c3cc(F)c(F)cc23)CCN1C(=O)c1cnn(C)c1Cl	0.021 µM	0.39 µM (≈ 0.17 µg/mL)	12.5 µM (≈ 5.45 µg/mL)	inactive	–	–	–	–	–	–	–	–	–	–	–	–	–	–	–	–	fold change (FC) [2]: 47; IC50 [3]: 1.03 µM
CO[C@H]1/C=C/O[C@@]2(C)Oc3c(C)c(O)c4c(O)c(c(/C=N/N5CCN(C)CC5)c(O)c4c3C2=O)NC(=O)/C(C)=C\C=C\[C@H](C)[C@H](O)[C@@H](C)[C@@H](O)[C@@H](C)[C@H](OC(C)=O)[C@@H]1C [RIFAMPIN]	–	0.01 µM (≈ 0.00823 µg/mL)	0.01 µM (≈ 0.00823 µg/mL)	–	–	–	–	–	–	–	–	–	–	–	–	–	–	–	–	–	MIC [7]: 0.01 µM (≈ 0.00823 µg/mL); MIC [8]: 0.004 µM (≈ 0.00329 µg/mL); MIC [9]: 0.03 µM (≈ 0.0247 µg/mL)
Cc1onc(C(=O)N2[C@@H]3CC[C@H]2C[C@@H](Nc2cc(=O)n(C)c4nccnc24)C3)c1C	0.183 µM	6.2 µM (≈ 2.53 µg/mL)	–	–	> 50 µM	100 µL/min/mg	20 µL/min/1e6 cells	> 30 µM	132 µM (≈ 53.9 µg/mL)	> 30 µM	> 30 µM	0.05	33 ×10⁻⁶ cm/s	> 30 µM	21 ×10⁻⁶ cm/s	> 30 µM	307 µM (≈ 125 µg/mL)	> 33 µM	1.8	–	–
Cn1ncc(C(=O)N2CCC(Nc3cc(=O)[nH]c4ccc(F)cc34)CC2)c1C(F)(F)F	0.021 µM	6.2 µM (≈ 2.71 µg/mL)	–	inactive	–	–	–	–	–	–	–	–	–	–	–	–	–	–	–	inactive	Activity (Escherichia coli [20]): inactive; Activity (Candida albicans): inactive; Activity [21]: inactive; Activity (Haemophilus influenzae [22]): inactive; Activity (Haemophilus influenzae [23]): inactive; Activity (Streptococcus pneumoniae): inactive; Activity (Pseudomonas aeruginosa [24]): inactive; Activity (Klebsiella pneumoniae): inactive; Activity (Pseudomonas aeruginosa [25]): inactive; Activity [26]: inactive; Activity (Escherichia coli [27]): inactive
Cn1ncc(C(=O)N2CCC(Nc3cc(=O)[nH]c4c(F)cccc34)CC2)c1Cl	0.011 µM	3.1 µM (≈ 1.25 µg/mL)	–	inactive	–	–	–	–	–	–	–	–	–	–	–	–	–	–	–	inactive	Activity (Escherichia coli [20]): inactive; Activity (Candida albicans): inactive; Activity [21]: inactive; Activity (Haemophilus influenzae [22]): inactive; Activity (Haemophilus influenzae [23]): inactive; Activity (Streptococcus pneumoniae): inactive; Activity (Pseudomonas aeruginosa [24]): inactive; Activity (Klebsiella pneumoniae): inactive; Activity (Pseudomonas aeruginosa [25]): inactive; Activity [26]: inactive; Activity (Escherichia coli [27]): inactive
Cn1ncc(C(=O)N2[C@@H]3CC[C@H]2C[C@@H](Nc2cc(=O)n(C)c4ncccc24)C3)c1Cl	0.026 µM	0.25 µM (≈ 0.107 µg/mL)	–	–	> 50 µM	37 µL/min/mg	3 µL/min/1e6 cells	> 30 µM	20 µM (≈ 8.54 µg/mL)	> 30 µM	> 30 µM	0.01	1 ×10⁻⁶ cm/s	> 30 µM	36 ×10⁻⁶ cm/s	> 30 µM	100 µM (≈ 42.7 µg/mL)	> 33 µM	1.8	–	–
